In ChEMBL document CHEMBL2034835, “A solvent free, four-component synthesis and 1,3-dipolar cycloaddition of 4(H)-pyrans with nitrile oxides: synthesis and discovery of antimycobacterial activity of enantiomerically pure 1,2,4-oxadiazoles” (2012):
In brackets after ≈: the same amount, converted by molar mass.

Each compound was assayed on Mycobacterium tuberculosis (assay: Ratio of isoniazid MIC to compound MIC for Mycobacterium tuberculosis H37Rv). Settings: not given.
Assay type: functional
In the case of `C[C@H](c1ccccc1)N1CC2=C(OC(N)=C(c3nc(-c4ccc(Cl)cc4)no3)C2c2ccc(Cl)cc2Cl)/C(=C/c2ccc(Cl)cc2Cl)C1` (stereo in doubt; 10h), the Ratio is reported as 5.1.

What follows are compounds tested on Mycobacterium tuberculosis (assay: Antitubercular activity against Mycobacterium tuberculosis H37Rv after 28 days by agar dilution method). Settings: not given.
Assay type: functional
Procedure, shortened: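 Agar dilution, following NCCLS guidance, on Middlebrook 7H11 with OADC supplement containing ten-fold serial dilutions of drug. H37Rv inoculum was taken from fresh 7H11/OADC slants, adjusted to 1 mg/mL wet weight in 0.05% Tween 80 saline and diluted 10^-2 to about 10^7 cfu/mL. 5 µL was spotted per tube and incubated at 37 °C for 28 days. MIC is the lowest concentration giving complete growth inhibition.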
In the case of `C[C@H](c1ccccc1)N1CC2=C(OC(N)=C(c3nc(-c4ccccc4)no3)C2c2ccccc2)/C(=C/c2ccccc2)C1` (stereo in doubt; 9a), the MIC is reported as 11.07 µM (≈ 6.25 µg/mL).
`C[C@H](c1ccccc1)N1CC2=C(OC(N)=C(c3nc(-c4ccc(Cl)cc4)no3)C2c2ccccc2)/C(=C/c2ccccc2)C1` (stereo in doubt; 9b) gave an MIC of 5.22 µM (≈ 3.13 µg/mL).
With `Cc1ccc(/C=C2\CN([C@H](C)c3ccccc3)CC3=C2OC(N)=C(c2nc(-c4ccc(Cl)cc4)no2)C3c2ccc(C)cc2)cc1` (stereo in doubt; 9d) the MIC was 2.49 µM (≈ 1.56 µg/mL).
In the case of `C[C@H](c1ccccc1)N1CC2=C(OC(N)=C(c3nc(-c4ccc(Cl)cc4)no3)C2c2ccccc2Cl)/C(=C/c2ccccc2Cl)C1` (stereo in doubt; 9f), the MIC is reported as 0.6 µM (≈ 0.401 µg/mL).
For `C[C@H](c1ccccc1)N1CC2=C(OC(N)=C(c3nc(-c4ccc(Cl)cc4)no3)C2c2ccc(Cl)cc2Cl)/C(=C/c2ccc(Cl)cc2Cl)C1` (stereo in doubt; 9h), the MIC was 0.27 µM (≈ 0.199 µg/mL).
`C[C@H](c1ccccc1)N1CC2=C(OC(N)=C(c3nc(-c4ccccc4)no3)C2c2cccc3ccccc23)/C(=C/c2cccc3ccccc23)C1` (stereo in doubt; 9i) was tested, and the MIC was 18.8 µM (≈ 12.5 µg/mL).
In the case of `C[C@H](c1ccccc1)N1CC2=C(OC(N)=C(c3nc(-c4ccccc4)no3)C2c2ccccc2)/C(=C/c2ccccc2)C1` (stereo in doubt; 10a), the MIC is reported as 2.76 µM (≈ 1.56 µg/mL).
Compound `C[C@H](c1ccccc1)N1CC2=C(OC(N)=C(c3nc(-c4ccc(Cl)cc4)no3)C2c2ccccc2)/C(=C/c2ccccc2)C1` (stereo in doubt; 10b) has an MIC of 2.6 µM (≈ 1.56 µg/mL).
Work on `Cc1ccc(/C=C2\CN([C@H](C)c3ccccc3)CC3=C2OC(N)=C(c2nc(-c4ccccc4)no2)C3c2ccc(C)cc2)cc1` (stereo in doubt; 10c) yielded an MIC of 5.28 µM (≈ 3.13 µg/mL).
In the case of `Cc1ccc(/C=C2\CN([C@H](C)c3ccccc3)CC3=C2OC(N)=C(c2nc(-c4ccc(Cl)cc4)no2)C3c2ccc(C)cc2)cc1` (stereo in doubt; 10d), the MIC is reported as 0.64 µM (≈ 0.401 µg/mL).
With `C[C@H](c1ccccc1)N1CC2=C(OC(N)=C(c3nc(-c4ccccc4)no3)C2c2ccccc2Cl)/C(=C/c2ccccc2Cl)C1` (stereo in doubt; 10e) the MIC was 0.63 µM (≈ 0.399 µg/mL).
For `C[C@H](c1ccccc1)N1CC2=C(OC(N)=C(c3nc(-c4ccc(Cl)cc4)no3)C2c2ccccc2Cl)/C(=C/c2ccccc2Cl)C1` (stereo in doubt; 10f), the MIC was 0.15 µM (≈ 0.1 µg/mL).
Compound `C[C@H](c1ccccc1)N1CC2=C(OC(N)=C(c3nc(-c4ccccc4)no3)C2c2ccc(Cl)cc2Cl)/C(=C/c2ccc(Cl)cc2Cl)C1` (stereo in doubt; 10g) has an MIC of 0.57 µM (≈ 0.4 µg/mL).
`C[C@H](c1ccccc1)N1CC2=C(OC(N)=C(c3nc(-c4ccc(Cl)cc4)no3)C2c2ccc(Cl)cc2Cl)/C(=C/c2ccc(Cl)cc2Cl)C1` (stereo in doubt; 10h) showed an MIC of 0.07 µM (≈ 0.0516 µg/mL).
In the case of `C[C@H](c1ccccc1)N1CC2=C(OC(N)=C(c3nc(-c4ccccc4)no3)C2c2cccc3ccccc23)/C(=C/c2cccc3ccccc23)C1` (stereo in doubt; 10i), the MIC is reported as 4.71 µM (≈ 3.13 µg/mL).
`C[C@H](c1ccccc1)N1CC2=C(OC(N)=C(c3nc(-c4ccc(Cl)cc4)no3)C2c2cccc3ccccc23)/C(=C/c2cccc3ccccc23)C1` (stereo in doubt; 10j) gave an MIC of 4.48 µM (≈ 3.13 µg/mL).

Same assay, conditions: Mycobacterium tuberculosis, H37Rv, 672 h; read-out: MIC
Compound `Cc1ccc(/C=C2\CN([C@H](C)c3ccccc3)CC3=C2OC(N)=C(c2nc(-c4ccccc4)no2)C3c2ccc(C)cc2)cc1` (stereo in doubt; 9c) has an MIC of 10.5 µM (≈ 6.25 µg/mL).
`C[C@H](c1ccccc1)N1CC2=C(OC(N)=C(c3nc(-c4ccccc4)no3)C2c2ccccc2Cl)/C(=C/c2ccccc2Cl)C1` (stereo in doubt; 9e) showed an MIC of 1.23 µM (≈ 0.779 µg/mL).
In the case of `C[C@H](c1ccccc1)N1CC2=C(OC(N)=C(c3nc(-c4ccccc4)no3)C2c2ccc(Cl)cc2Cl)/C(=C/c2ccc(Cl)cc2Cl)C1` (stereo in doubt; 9g), the MIC is reported as 1.11 µM (≈ 0.78 µg/mL).
`C[C@H](c1ccccc1)N1CC2=C(OC(N)=C(c3nc(-c4ccc(Cl)cc4)no3)C2c2cccc3ccccc23)/C(=C/c2cccc3ccccc23)C1` (stereo in doubt; 9j) gave an MIC of 8.94 µM (≈ 6.25 µg/mL).
In the case of `CC[C@@H](CO)NCCN[C@@H](CC)CO` [ETHAMBUTOL], the MIC is reported as 7.64 µM (≈ 1.56 µg/mL).
`NNC(=O)c1ccncc1` [ISONIAZID] showed an MIC of 0.36 µM (≈ 0.0494 µg/mL).
`CO[C@H]1/C=C/O[C@@]2(C)Oc3c(C)c(O)c4c(O)c(c(/C=N/N5CCN(C)CC5)c(O)c4c3C2=O)NC(=O)/C(C)=C\C=C\[C@H](C)[C@H](O)[C@@H](C)[C@@H](O)[C@@H](C)[C@H](OC(C)=O)[C@@H]1C` [RIFAMPIN] was tested, and the MIC was 0.12 µM (≈ 0.0988 µg/mL).

Each compound was assayed on Mycobacterium tuberculosis (assay: Ratio of rifampicin MIC to compound MIC for Mycobacterium tuberculosis H37Rv). Settings: not given.
Assay type: functional
For `C[C@H](c1ccccc1)N1CC2=C(OC(N)=C(c3nc(-c4ccc(Cl)cc4)no3)C2c2ccc(Cl)cc2Cl)/C(=C/c2ccc(Cl)cc2Cl)C1` (stereo in doubt; 10h), the Ratio was 1.7.

The compounds below were run on Mycobacterium tuberculosis (assay: Ratio of ethambutol MIC to compound MIC for Mycobacterium tuberculosis H37Rv). Settings: not given.
Assay type: functional
Work on `C[C@H](c1ccccc1)N1CC2=C(OC(N)=C(c3nc(-c4ccc(Cl)cc4)no3)C2c2ccc(Cl)cc2Cl)/C(=C/c2ccc(Cl)cc2Cl)C1` (stereo in doubt; 10h) yielded a Ratio of 109.

What follows are compounds tested on Mycobacterium tuberculosis (assay: Ratio of ciprofloxacin MIC to compound MIC for Mycobacterium tuberculosis H37Rv). Settings: not given.
Assay type: functional
Work on `C[C@H](c1ccccc1)N1CC2=C(OC(N)=C(c3nc(-c4ccc(Cl)cc4)no3)C2c2ccc(Cl)cc2Cl)/C(=C/c2ccc(Cl)cc2Cl)C1` (stereo in doubt; 10h) yielded a Ratio of 67.3.
